Laboratory results from ChEMBL document CHEMBL1148016, “Synthesis of 1,3-diphenyl-2-propen-1-one derivatives and evaluation of their biological activities” (Bioorg Med Chem, 2007).
Active and inactive are the calls of the source. The calls are words filed in the database; no cut-off is given here.

Key:
[1] = DPPH radical scavenging activity; type: functional
Summary of the method: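 Compound mixed with 0.1 mM acetic acid buffer and warmed to 25 °C for 5 min, then 0.2 mM DPPH in ethanol added. Absorbance read at 517 nm after 30 min. Scavenging rate (%) = {1 − (A − C)/B} × 100, with sample, colour-contrast and blank absorbances. 50% scavenging concentration calculated from the scavenging rate.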

Microglia = test: Suppression of LPS-induced NO production in Sprague-Dawley rat microglia after 24 hrs; type: functional, cell-based
Summary of the method: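 Primary microglia from postnatal day-1 Sprague–Dawley rat cortex, grown 10–14 days in MEM/10% FBS, detached by shaking and replated. Cells given LPS 1 µg/mL with compound (1, 5, 10, 20 µM) for 24 h at 37 °C. Supernatant nitrite measured by Griess reaction at 540 nm. Three independent experiments in triplicate.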

Cortical neurone [2] = test: Inhibition of glutamate-induced neurotoxicity in mouse cortical neurons assessed as cell death at 5 uM after 24 hrs relative to NMDA; type: functional
Summary of the method: (§1)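 Mixed cortical neuron/glia cultures from fetal day-15 mouse cortex, on poly-D-lysine/laminin. Cytosine arabinoside 10 uM from DIV 6. Cultures exposed in serum-free MEM to 60 µM glutamate plus compound for 24 h at 37 °C. Viability by WST-1 (1:10, 2 h, 37 °C), read at 450 nm with 650 nm reference and normalized to untreated wells. Three independent experiments in triplicate.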

Cortical neurone [3] = test: Inhibition of glutamate-induced neurotoxicity in mouse cortical neurons assessed as cell death at 10 uM after 24 hrs relative to NMDA; type: functional; summary of the method: as §1

IC50 [1] [µM]	Compound	Activity (Microglia)	Activity (Cortical neurone [2])	Activity (Cortical neurone [3])
64.6	COc1cc(/C=C/C=O)ccc1O [CONIFERYL ALDEHYDE]	–	–	–
43.8	COc1cc(/C=C/C(=O)c2ccc(C(F)(F)F)cc2)ccc1O	Active	–	–
46	COc1cc(/C=C/C(=O)c2ccc3c(c2)OCO3)ccc1O	Active	Active	Active
52.5	COc1cc(/C=C/C(=O)c2c(O)c3ccccc3oc2=O)ccc1O	Active	Active	Active
52.5	COc1cc(/C=C/C(=O)c2ccc(OC)c(F)c2)ccc1O	Active	–	–
45.5	COc1cc(/C=C/C(=O)c2c(O)c3ccccc3oc2=O)ccc1O[Si](C)(C)C(C)(C)C	Active	–	–
53.2	COc1cc(/C=C/C(=O)c2cc(F)c(F)c(F)c2)ccc1O	Active	Active	Active
52.8	COc1cc(/C=C/C(=O)c2ccc([Si](C)(C)C)cc2)ccc1O	Active	–	–
